Measurements: the RNAGym collection of RNA variant scans (doi:10.1126/science.aae0568)
This sample holds only a part of the variants without activity.

B1: tRNA (parent)
chain: GUUCCGUUGGCGUAAUGGUAACGCGUCUCCCUCCUAAGGAGAAGACUGCGGGUUCGAGUCCCGUACGGAACG

Variants of: B1
Experiment: yeast fitness relative to wild type (ratio to wild type); higher = fitter; tRNA-Arg(CCU), competitive growth, 37 C, YPD
How it was run: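 For this measurement, the tRNA-Arg(CCU) gene was varied by chemical synthesis at a 3% per-site mutation rate across 69 sites, and each variant was placed at the native genomic locus in Saccharomyces cerevisiae. The pooled strains went through a 24-hour competition in YPD at 37°C in six parallel replicates, with amplicons from start and end populations read by 100-nucleotide paired-end sequencing. Darwinian fitness relative to wild type followed from the change in each genotype's frequency. Genotypes needed ≥ 100 starting reads, and estimates < 0.5 were set to 0.5.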

Variant | yeast fitness
GUUCCGUUGGCGUAAUGGUAACGCAUCUCCGUCCUAAGGAGAAGUCUGCGGGUUCGAGUCCCGUACGGAACG [G25A C31G A45U] | 0.612
GUUCCGUUGGCGUAAUGGUAAUGCGUCUCCCUUCUAAGGAGAAGACUGCGAGUUCGAGUCCCGUACGGAACG [C22U C33U G51A] | ≤ 0.5
GUUCCGUUGGCGUAAUGGUAACGCGUCUCCCUCCUAAGGAGAAGACUGCGGGUUCGAGUCCCGCACGGAGCG [U64C A70G] | 0.844
GUUCCGUUGGCGUAAUGGUAACGCGUCUCCCUCCUAAGGAGACGACUGCGGGUUCGAGUCCCCUACGGAACG [A43C G63C] | 0.692
GUUCCGUUGGCGUAAUGGUAAGGCGUCUCCCUCCUAAGGAGAAGACUGCGGGUUCGAGUCACGUACGGAACG [C22G C61A] | 0.623
GUUCCGUUGGCGCAAUGGUAACGCGUGUCCCUCCUAAGGAGAAGACUGCGGGUUCGAGUCCCGUACGGAACG [U13C C27G] | 0.544
GUUCCGUUGGCAUAAUGGUAACGCGUCUCCCUCCUAAGGAGAAGACUGCGGGUUUGAGUCCCCUACGGAACG [G12A C55U G63C] | ≤ 0.5
GUUCGGUUGGCGUAAUGGUAACGCGUCUCCCUCCUAAGGAGAAGCCUGCGGGUUCGUGUCCCGUACGGAACG [C5G A45C A57U] | ≤ 0.5
GUUUCGUUGGCGUAAUGGUAACGCGUCUCCCUCCUAAGGAGAAGCCUGCGGGUUCGAGUCUCGUACGGAACG [C4U A45C C61U] | 0.738
GUUUCGUUGGCGUAAUGGUAACGCGUUUCCCUCCUAAGGAGAAGACUGCGGGUUCGAGUCCCGCACGGAACG [C4U C27U U64C] | 0.757
GUUCCAUUGGCGUAAUGGUUACGCGUCUCCCUCCUAAGGAGAAGACUGUUGGUUCGAGUCCCGUACGGAACG [G6A A20U C49U G50U] | ≤ 0.5
GCUCCGUUGGCGUAAUGGUAACGCGUCUCCCUCCUAAGGUGAAGACUGCAGGUUCGAGUCCCGUACGGAACG [U2C A40U G50A] | 0.571
GUUCCCUUGGCGUAAUGGUAACGCGUCUCCCUCCUAAGGAGAAGACUGCGGGUUUGAGGCCCGUACGGAUCG [G6C C55U U59G A70U] | ≤ 0.5
GUUACGUUCGGGUAAUGGUACCGCGUCUCCCUCCUAAGGAGAAGACUGCGGGUUUGAGUCCUGUACCGAACG [C4A G9C C11G A21C C55U C62U G67C] | ≤ 0.5
GUUCCGUUGGCGUCAUGGUAACGCGUCUCCCUCCUAAGGAGAAGACUGCGGGUUCGAAUCCCGUACGGAACG [A14C G58A] | 0.868
GUUCCGUUGGCGUAAUGGUAACGGGUCUCCUUGCUAAGGAGAAGACUGCGGGUUCGAGUCCCGUACGGAACG [C24G C31U C33G] | ≤ 0.5
GUUCCGUUGGCGUAGUCGUAACGCGUCUCCCUCCUAAGGAGAAGACUGCGGGUUCGAGUCACGUACGGAACG [A15G G17C C61A] | ≤ 0.5
GUUUCGUUGGCGUAAUGGUGACGCGUCUCCCUCCUAAGGAGAAGACUGCGGGUUCGAGUCCCGUACGGCACG [C4U A20G A69C] | 0.817
GUUCCGUUGGCGUAAUGGUAACCCGUCUCCCUCCUAAGGAGGAGACUGCGGGUUCGAGUCCCGUACGGAACG [G23C A42G] | 0.575

Variant | yeast fitness
GUUCCGUUGGCGUAAUGGUAACACGUCUCUCUCCUAAGGAGAAGACUGCGGGUUCGAGUCCAGUACGGAACG [G23A C30U C62A] | 0.561
GUUCCGUUGGCGCAAUGGUAAGGCGUCUCCCUCCUAAGGAGAAGACUGCGGGUUCGAGUCCCGUACGGAACG [U13C C22G] | 0.709
GUUCCGUUGGCGUAAUGGUAACGGGUCUCCCUCCUAAGGAGAACACUGCGGGUUCGAGUCCCGUACGUAACG [C24G G44C G68U] | 0.663
GUUCCGUUGGCGGAAUGGUAACGCGUCUCCCUCCUAAGGAGAAGACUGCGGGUUCGAGUCCCGUGAGGAACG [U13G A65G C66A] | ≤ 0.5
GUUCCGUUGGCGUAAUGGUGACCCGUCUCCCUCCUAAGGAGAAGACUGCGGGUUCGAGUCCCGUACGGAACG [A20G G23C] | 0.727
GUUCCGUUGGCGUAAUGGUAACGCGCCUCCCUCCUAAGGAGCAGACUGCGGGUACGAGUCCCGUACGGAACG [U26C A42C U54A] | ≤ 0.5
GUUCCGUUGGUGUAAUGGUAACGCGCCUCCCUCCUAAGGAGAAGACAGCAGGUUCGAGUCCCGUACGGACCG [C11U U26C U47A G50A A70C] | ≤ 0.5
GUUCCGUUGGCGUAAUGGUAACGCGUCUCCCUCCUAAGGAGGAGACUGCGGGUUGGAGUCCCGUACGGAACG [A42G C55G] | 0.669
GUUCCGUUGGCACAAUGGUAACGCGUCUCCCUUUUAAGGAGCAGACUGCAGGUUCGAGUCCCGUACGGAACG [G12A U13C C33U C34U A42C G50A] | ≤ 0.5
GUUGCGUUGGCUUCAUGGUAACGCGUCUCCCUCCUAAGGAGAAGACUGCGGGUUCGGGUCCCGUACGGAACG [C4G G12U A14C A57G] | ≤ 0.5
GUUACGUUGGCGUAAUGGUAACGCGUCUCCGUCCUAAGGCGAAGACUGCGGGUUCGAGUCCCGUACGGAACG [C4A C31G A40C] | ≤ 0.5
GUUCCGUUGGCGAAAUGGUAACGCGUCUCCCUCCUAAGGCGAAGACUGCGGGAUCGAGUCCCGUACGGAACG [U13A A40C U53A] | 0.53
GUUCCGUUGGGGUAAUGGUUACGACUCUCCCUCCUAAGGAGAAGACUGCGGGUUCGAGUCCCGUACGGAGCG [C11G A20U C24A G25C A70G] | ≤ 0.5
GUUCCGUUGGCGUAGUGGUUACGCGUCUGCCUCCUAAGGAGAGGACUGCGGGUUCGAGUCCCGUACGGAACG [A15G A20U C29G A43G] | ≤ 0.5
GUUCCGUUAGCGUAAUGGUAACGCGUCUCCCUCUUAAGGAGAAGACUGCGGGUUCGAGUCCCGUACGGUACG [G9A C34U A69U] | 0.549
GUUCCGUUGGCGUAAUGGUAACGCGUCUCUCUCCUAAGGAGAAGACAGCGGGUUCGAGUCCCGUAAGGAACG [C30U U47A C66A] | ≤ 0.5
GUUCCGUAGGCGUAAUGGUAACGCGUCUCCCUCCUAAGGAGAAGACUGCGGGUUCGUGUCCCGUACGGAACG [U8A A57U] | 0.502
GUUCCGUUGGCGAAAUGGUAACGCGUCUCGCUCCUAAGGAGAAGACUGCGGGUUCGAGUCCCGUACGGAACG [U13A C30G] | 0.584
